# ALR H2O2 inh = human ALR oxidase inhibition via reduced H2O2. purified ALR, DTT oxidation, H2O2 HRP-luminol luminescence. 290,000 compounds, 3.8% hits. inhibition, % (test concentration not listed). AID 485317. P55789;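 active = mean replicate inhibition above about 79%, with every replicate also reaching it, limit read from the data; inconclusive = only one of the two criteria met; inactive = mean below limit and not every replicate reaching it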
# Target sequence (P55789 whole entry, looked up): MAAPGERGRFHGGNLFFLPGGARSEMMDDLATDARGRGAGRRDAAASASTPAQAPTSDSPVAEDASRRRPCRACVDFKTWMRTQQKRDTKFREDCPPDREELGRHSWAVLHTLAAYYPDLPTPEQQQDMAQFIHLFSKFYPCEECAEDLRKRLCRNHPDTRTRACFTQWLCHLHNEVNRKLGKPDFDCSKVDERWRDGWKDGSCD
# PolyA inh = yeast polyadenylation inhibition; S. cerevisiae SKY197-pL101 polyadenylation reporter, beta-gal luminescence; efflux-impaired pdr1/pdr3 knockout yeast; score 100 = 6 SD above DMSO; activity score, % at 12 µM; 300,000 compounds, 0.02% hits; AID 1875;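 active = lowest replicate activity score at least 50, where 100 means six control SD above control mean; inconclusive = lowest score under 50 but half or more replicates reach 50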;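 note: yeast exposed to compound for 9 h at 30 °C; higher score means more reporter readthrough which indicates perturbed polyadenylation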
# NALP3 yeast inh = blocks the NALP3 inflammasome reconstituted in yeast. Yeast reconstituted NLRP3/ASC/caspase-1, beta-gal luminescence, 24 h. inhibition, % at 10 µM. 330,000 compounds, 0.39% hits;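 active = inhibition of 50% or more; inactive = inhibition below 50%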;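 note: plate controls were induced DMSO wells for no effect and uninduced yeast grown without galactose for full effect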
# NALP1 inh = inhibitors of NALP1 inflammasome in yeast | S. cerevisiae NALP1/ASC/caspase-1 growth, X-gal OD620, 72 h | 280,000 compounds, 0.61% hits | inhibition, % at 10 µM; in the data active = inhibition mostly above about 24%, no sharp cut-off; inactive = mostly below about 32%
# Arrestin-AP2 inh = inhibitors of human beta-arrestin and AP2 interaction | FITC-arrestin peptide / GST-AP2 beads, flow cytometry; AP2 beta2 appendage carries R879A mutation | inhibition, % at 10 µM | 340,000 compounds, 0.31% hits | AID 504490;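 active = inhibition above a set limit, near 3 SD of compounds lacking own fluorescence, cut at about 54% in these data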;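 note: plate controls were DMSO wells for no effect and 5 µM unlabelled arrestin peptide for full effect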
#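 Measured by: flow cytometry, FL1 (488/535 nm); Material: AP2 appendage R879A on GSH beads; Evaluation: percent response; Timing: pre-incubation 12 min, peptide binding 1 h, room temperature; Also added: 50 nM FITC-arrestin peptide; Medium: PBS with 0.05% Tween 20 and 0.1% BSA.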
# Pemphigus Ab inh = human desmoglein-3 autoantibody binding inhibition | P32926 | DSG3-coupled beads, scFv-anti-DSG3-GFP binding, flow cytometry; active compounds read low | binding (percent of control), % at 10 µM | 310,000 compounds, 0.48% hits | AID 588358;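 active = binding more than 3 SD below its plate's average and above zero; inconclusive = below that plate limit but binding exactly zero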;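 note: hits lower antibody fragment binding to DSG3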
# Active calls of the source: *; ? = inconclusive; · = no result shown. This is a sample that favours compounds with a hit; in the whole collection about 4.6% have one here.
SMILES,ALR H2O2 inh,PolyA inh,NALP3 yeast inh,NALP1 inh,Arrestin-AP2 inh,Pemphigus Ab inh
COc1ccc(Br)c(C=O)c1OS(=O)(=O)c1ccc(C)cc1,·,·,·,·,·,103
CN(C)CCN(C(=O)/C=C/c1cccs1)c1nc2ccc(F)cc2s1,·,-3,34,54*,11,95
COc1cc(/C=C/C(=O)c2cccc([N+](=O)[O-])c2)cc(OC)c1OC,96*,-2,37,34,-6,107
Cc1cccc(NC(=O)C(=O)NCC2CCCN2S(=O)(=O)c2cccs2)c1 (stereo not given),·,·,·,·,·,111
COc1cc(/C=C2/C(=O)NN(c3cccc(Cl)c3)C2=O)cc(OC)c1O,91*,-9,0,5,42,116
CCCc1nnc(SCC(=O)Nc2ccc(OC)cc2)o1,-13,8,21,-13,10,105
Cc1ccccc1CN1C(=O)[C@H]2Cc3c([nH]c4ccccc34)C(C)(C)N2C1=O,-6,-12,1,·,-3,103
Cc1nnc(NC(=O)CSc2cn(Cc3ccccc3)c3ccccc23)s1,-1,-18,13,15,3,-20*
Cc1cccc2nc(COc3ccc(-c4ccccc4)cc3)cn12,6,13,18,0,·,·
c1cc2c(c(NCc3ccncc3)c1)CCCC2,99*,25,3,38*,2,102
Cc1cc(-c2cccc([N+](=O)[O-])c2)nc2ccc3ccccc3c12,2,-2,-9,9,4,-1.4*
COc1ccc(C(=O)CSc2nn3c(=O)c(C(C)(C)C)nnc3s2)cc1,97*,-5,-37,17,-4,100
O=C(CSc1nnc(COc2ccc(Cl)cc2)o1)N(c1ccccc1)C1CCS(=O)(=O)C1 (stereo not given),·,·,·,·,·,95
Cn1c(N/N=C/c2ccccc2)nc2sc3c(c2c1=O)CCC3,92*,-28,23,-43,-4,·
Cc1cc(C)n(Cc2cc(C(=O)O)c3ccccc3n2)n1,-3,2,-11,-7,24,98
COc1ccc(C(=O)Oc2ccc(/C=N/O)cc2)cc1,91*,0,-3,14,-4,99
CCNc1nc(NCC)n2c(SCC(=O)Nc3cccc(F)c3)nnc2n1,-14,9,11,·,-10,96
COc1ccc(C(=O)CSc2nc(=O)n3ccc(C)cc3n2)cc1,·,·,·,·,·,57*
CCCCSc1nc2ccc(Nc3nc(N4CCOCC4)nc(N4CCOCC4)n3)cc2s1,90*,14,5,2,3,103
COc1ccc(NC(=O)CON=CC(=O)Nc2ccc(C)cc2)c(OC)c1,·,·,18,·,-10,·
CC(C)(C)OC(=O)NCc1n[nH]c(=S)n1C1CC1,86*,16,-5,·,11,105
CC1CCCC(C)N1c1nnc(N)s1 (stereo not given),95*,22,6,22,6,107
CCCCCCC(=O)O,·,·,3,·,-5,108
Clc1ccc(-c2ccc(C=Nc3ccc(N4CCOCC4)cc3)o2)c(Cl)c1,14,-15,25,4,0,27*
COc1cc(/C=N/N=C2\CC3CCC2(C)C3(C)C)ccc1O (stereo not given),99*,-18,-54,·,2,92
SMILES,ALR H2O2 inh,PolyA inh,NALP3 yeast inh,NALP1 inh,Arrestin-AP2 inh,Pemphigus Ab inh
CCN(CCNC(=O)c1ccc(C#N)cc1)c1cccc(C)c1,98*,-5,18,20,26,·
CCOC1=C/C(=C/c2c(N)n3nc(CC(=O)N4CCCC4)sc3nc2=O)C=CC1=O,99*,1,-23,-19,11,99
CCC(C)NC(=O)c1ccc(CSCc2ccccc2Cl)o1 (stereo not given),36,-4,13,10,2,90
CCOC(=O)Cc1c(C)nc2c(-c3ccc(OC)cc3)c(C)nn2c1C,4,-21,15,43*,6,99
CCOC(=O)C1=C(C)NC2=C(C(=O)CC(C)(C)C2)C1c1ccc(O)c(OCC)c1 (stereo not given),0,0,-33,17,11,78
C=CCn1c(SCC(=O)Nc2cccc(S(N)(=O)=O)c2)nc2sc(C)c(C)c2c1=O,3,·,23,·,36,106
COc1cc(/C=N/Nc2ccc(S(N)(=O)=O)cc2[N+](=O)[O-])cc(OC)c1O,29,-5,1,9,0,83*
CCC(C)C(=O)N1CCc2cc(-c3csc(N)n3)ccc21 (stereo not given),98*,1,16,0,14,·
Cn1cccc1C(=O)Nc1ccc(N2CCOCC2)cc1,97*,·,1,·,19,·
COc1ccc(S(=O)(=O)NCCc2nnc3ccc(SCC(=O)Nc4nc(C)cs4)nn23)cc1,89*,-1,-5,20,-4,·
O=C(Oc1ccc(OC(=O)N2CCCCC2)cc1)c1ccccc1,1,-25,19,36,-2,68*
CCOC(=O)c1c(N2C(=O)Nc3ccccc3N2O)sc2c1CCCC2,93*,-10,11,13,-4,89
CCN(CC)c1ccc(NC(=O)C2=CC=CN3CCS(=O)(=O)N=C23)cc1,99*,·,8,·,5,106
Cc1ccccc1NC(=O)CSC(N)=O,·,-4,19,15,0,107
CC(C)C[C@@H](CN1CCCC1CN1C(=S)NC[C@@H]1Cc1ccc(O)cc1)N1C[C@H](Cc2ccc(O)cc2)N(CCc2ccccc2)C1=S (stereo not given in full),·,·,·,·,38,100
CC(=O)NNC(=O)c1cc2c3ccccc3n(C)c2s1,20,1,22,3,33,102
CC(C)=CCOc1c2ccoc2c(OCC=C(C)C)c2oc(=O)ccc12,·,·,20,·,2,103
COc1ccc(-n2c(C)cc(C(=O)CSc3ccc(NC(C)=O)cc3)c2C)cc1,97*,-19,3,25,3,115
O=C(NC(=S)Nc1cc(Cl)ccc1Cl)c1ccco1,·,·,·,·,·,101
Cc1nc(C)c(/C(O)=C\c2nc3ccc([N+](=O)[O-])cc3oc2=O)o1,99*,-5,20,·,9,107
C[C@H](CO)N1C[C@H](C)[C@@H](CN(C)S(=O)(=O)c2ccc(F)cc2)Oc2ccc(NC(=O)Nc3ccccc3)cc2C1=O,-1,·,4,·,-5,·
Cc1ccc2c(c1)c1c(n2CC(O)CN2CCCCC2C)CCCC1 (stereo not given),95*,-6,17,·,10,102
O=C(NCCc1ccc(Cl)cc1)c1ccc2[nH]c(=O)c(=O)[nH]c2c1,-5,13,21,9,3,96
O=C(Cc1ccc2c(c1)OCCO2)Nc1cc(C(F)(F)F)ccc1N1CCOCC1,·,·,19,·,-3,102
Cn1c(=O)c(=O)n(C)c2cc(S(=O)(=O)N3CCN(c4cccc(C(F)(F)F)c4)CC3)ccc21,-11,19,5,1,2,71*
COc1ccc(C(=O)Nc2ccc3[nH]ccc3c2)cc1,-8,0,10,·,13,107
